According to BindingDB's records for doi:10.1016/j.bmcl.2012.02.015 (Glaxosmithkline, 2012):
pKd: −log10 of the molar value.

Target: Muscarinic acetylcholine receptor M3 (Homo sapiens, UniProt P20309)
Assay: Antagonist potency at human muscarinic acetylcholine M3 receptor expressed in CHO cells assessed as inhibition of Ach-induced calcium mobilization by FLIPR analysis relative to control
Procedure, shortened: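 Human M3 receptor in CHO cells, ACh-stimulated calcium mobilization by FLIPR. pA2 derived from the ratio of the ACh EC50 with and without antagonist. Run only where the IC50 was below 10 nM. Values above 11 could not be determined accurately.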

Chain of Muscarinic acetylcholine receptor M3 (P20309 whole entry): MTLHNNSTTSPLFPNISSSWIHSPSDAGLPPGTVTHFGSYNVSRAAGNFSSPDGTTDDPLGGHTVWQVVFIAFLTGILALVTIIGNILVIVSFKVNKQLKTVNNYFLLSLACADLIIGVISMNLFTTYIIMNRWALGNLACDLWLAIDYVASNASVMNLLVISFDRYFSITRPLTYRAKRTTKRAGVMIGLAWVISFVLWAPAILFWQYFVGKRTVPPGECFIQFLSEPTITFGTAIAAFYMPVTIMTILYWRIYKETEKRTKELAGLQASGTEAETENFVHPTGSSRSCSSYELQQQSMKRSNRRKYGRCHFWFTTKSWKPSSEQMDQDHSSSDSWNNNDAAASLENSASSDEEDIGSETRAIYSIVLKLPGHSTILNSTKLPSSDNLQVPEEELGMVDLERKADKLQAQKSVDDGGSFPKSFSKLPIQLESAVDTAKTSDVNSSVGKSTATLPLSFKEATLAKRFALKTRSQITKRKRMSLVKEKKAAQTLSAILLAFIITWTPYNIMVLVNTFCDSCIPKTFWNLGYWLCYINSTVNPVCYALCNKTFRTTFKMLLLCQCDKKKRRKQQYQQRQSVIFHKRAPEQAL

| SMILES | pKd |
| --- | --- |
| COCC[N+]1(C)C2CCC1CC(CC(C#N)(c1ccccc1)c1ccccc1)C2 (stereo not drawn) | 9.30 |
| COCCOCC[N+]1(C)C2CCC1CC(CC(C#N)(c1ccccc1)c1ccccc1)C2 (stereo not drawn) | 9.20 |
| C[N+]1(CCO)C2CCC1CC(CC(C#N)(c1ccccc1)c1ccccc1)C2 (stereo not drawn) | 9.80 |
| C=CC[N+]1(C)C2CCC1CC(CC(C#N)(c1ccccc1)c1ccccc1)C2 (stereo not drawn) | 8.90 |
| CC[N+]1(C)C2CCC1CC(CC(C#N)(c1ccccc1)c1ccccc1)C2 (stereo not drawn) | 10.30 |
| C[N+]1(CCCC#N)C2CCC1CC(CC(C#N)(c1ccccc1)c1ccccc1)C2 (stereo not drawn) | 9.80 |
| C[N+]1(CC2CC2)C2CCC1CC(CC(C#N)(c1ccccc1)c1ccccc1)C2 (stereo not drawn) | 10.30 |
| CCC[N+]1(C)C2CCC1CC(CC(C#N)(c1ccccc1)c1ccccc1)C2 (stereo not drawn) | 10.30 |
